Data on 2 compounds can be found in ChEMBL document CHEMBL4837264, “Rational Design, Optimization, and Biological Evaluation of Novel MEK4 Inhibitors against Pancreatic Adenocarcinoma” (ACS Med Chem Lett, 2021).

SMILES strings stand for the structures. The source made the active and inactive calls. The rule behind the calls is not given here.

By inhibition is commonly meant the relative decrease from the control value, in per cent. By half-life is commonly meant how long it takes for the measured level to halve.

The target of one data set is Cytochrome P450 3A4 (Homo sapiens, UniProt P08684). Kind of data set: Inhibition of CYP3A4 (unknown origin). Format: ADME.
Chain of Cytochrome P450 3A4 (P08684 whole entry): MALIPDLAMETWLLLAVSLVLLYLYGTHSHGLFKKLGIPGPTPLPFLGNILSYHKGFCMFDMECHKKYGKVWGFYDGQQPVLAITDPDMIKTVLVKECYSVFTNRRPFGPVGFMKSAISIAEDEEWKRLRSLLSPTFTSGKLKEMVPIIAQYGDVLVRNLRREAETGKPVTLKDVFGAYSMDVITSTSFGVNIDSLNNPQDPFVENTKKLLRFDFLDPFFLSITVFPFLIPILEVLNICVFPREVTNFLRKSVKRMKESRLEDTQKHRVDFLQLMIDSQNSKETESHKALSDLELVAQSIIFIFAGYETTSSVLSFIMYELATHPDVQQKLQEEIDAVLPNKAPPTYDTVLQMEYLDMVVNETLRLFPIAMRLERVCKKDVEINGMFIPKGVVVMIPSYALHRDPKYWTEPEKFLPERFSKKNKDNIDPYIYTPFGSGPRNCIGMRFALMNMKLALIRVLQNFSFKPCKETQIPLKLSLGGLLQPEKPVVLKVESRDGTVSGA
The target of data set [1] is T1, Dual specificity mitogen-activated protein kinase kinase 5 (Homo sapiens) (UniProt Q13163).
T1 sequence (whole entry): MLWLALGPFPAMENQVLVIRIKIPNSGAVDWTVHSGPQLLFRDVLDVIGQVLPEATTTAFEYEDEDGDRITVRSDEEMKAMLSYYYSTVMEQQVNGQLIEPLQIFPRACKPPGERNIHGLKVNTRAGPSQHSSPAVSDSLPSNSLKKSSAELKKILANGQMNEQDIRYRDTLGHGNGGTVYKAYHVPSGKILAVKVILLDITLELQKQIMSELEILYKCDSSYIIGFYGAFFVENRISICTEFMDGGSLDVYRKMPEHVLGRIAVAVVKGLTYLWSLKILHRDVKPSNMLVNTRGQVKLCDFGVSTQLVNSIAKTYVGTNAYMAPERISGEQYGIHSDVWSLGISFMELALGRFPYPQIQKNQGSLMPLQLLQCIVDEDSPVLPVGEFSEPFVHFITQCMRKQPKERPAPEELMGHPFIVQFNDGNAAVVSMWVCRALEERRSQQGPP
The data set is described as follows: Inhibition of human wild type partial length MEK5 (L98 to P448 residues) expressed in mammalian expression system at 1 uM measured by Kinomescan assay.

The target in data set [2] is T1, Dual specificity mitogen-activated protein kinase kinase 5 (Homo sapiens). Kind of data set: Inhibition of human wild type partial length MEK5 (L98 to P448 residues) expressed in mammalian expression system at 10 uM measured by Kinomescan assay. The gist of the method:
(§1)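 Kinome-wide binding scan on the scanEDGE DiscoverX platform, covering 97 kinases, each tested at a single compound concentration of 10 μM.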

For data set [3], the target named is T2, Dual specificity mitogen-activated protein kinase kinase 3 (Homo sapiens) (UniProt P46734).
T2 sequence (whole entry): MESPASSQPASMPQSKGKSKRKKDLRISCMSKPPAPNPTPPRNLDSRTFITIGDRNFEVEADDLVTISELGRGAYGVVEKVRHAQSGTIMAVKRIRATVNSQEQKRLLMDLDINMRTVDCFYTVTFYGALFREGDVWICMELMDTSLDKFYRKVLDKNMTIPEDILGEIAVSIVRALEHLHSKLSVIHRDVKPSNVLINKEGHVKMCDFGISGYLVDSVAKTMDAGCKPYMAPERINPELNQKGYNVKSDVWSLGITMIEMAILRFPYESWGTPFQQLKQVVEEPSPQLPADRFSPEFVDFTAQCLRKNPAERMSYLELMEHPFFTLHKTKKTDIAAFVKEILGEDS
Kind of data set: Inhibition of human wild type full length MEK3 (M1 to S318) expressed in mammalian expression system at 1 uM measured by Kinomescan assay.

The target of data set [4] is T3, Dual specificity mitogen-activated protein kinase kinase 7 (Homo sapiens) (UniProt O14733).
T3 sequence (whole entry): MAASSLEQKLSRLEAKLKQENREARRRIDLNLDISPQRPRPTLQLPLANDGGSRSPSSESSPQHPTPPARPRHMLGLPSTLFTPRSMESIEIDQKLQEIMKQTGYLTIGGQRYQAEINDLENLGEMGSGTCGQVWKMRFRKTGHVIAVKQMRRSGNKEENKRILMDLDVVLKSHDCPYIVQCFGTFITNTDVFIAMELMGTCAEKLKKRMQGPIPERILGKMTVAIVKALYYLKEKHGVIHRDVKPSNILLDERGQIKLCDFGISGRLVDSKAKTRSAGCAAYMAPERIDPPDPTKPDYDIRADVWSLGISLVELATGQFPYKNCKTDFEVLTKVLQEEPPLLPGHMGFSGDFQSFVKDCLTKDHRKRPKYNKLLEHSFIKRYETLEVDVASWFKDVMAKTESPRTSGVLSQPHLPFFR
Kind of data set: Inhibition of human wild type full length MEK7 (M1 to R417 residues) expressed in mammalian expression system at 10 uM measured by Kinomescan assay.

Another data set deals with HPAF-II. The data set is described as follows: Antiproliferative activity against human HPAF-II cells assessed as inhibition of cell proliferation measured after 72 hrs. Format: functional, cell-based. The essentials:
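Cells (~30,000; HEK293T, or pancreatic CD18 and MiaPaCa2) exposed to DMSO or a range of inhibitor doses for 72 h, then trypsinized and counted. Counts normalized to the DMSO control. Mean ± SD; three biological replicates; one-way ANOVA.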

Another data set deals with Cytochrome P450 2C9 (Homo sapiens, UniProt P11712). Kind of data set: Inhibition of CYP2C9 (unknown origin). Type of data set: ADME.
Chain of Cytochrome P450 2C9 (P11712 whole entry): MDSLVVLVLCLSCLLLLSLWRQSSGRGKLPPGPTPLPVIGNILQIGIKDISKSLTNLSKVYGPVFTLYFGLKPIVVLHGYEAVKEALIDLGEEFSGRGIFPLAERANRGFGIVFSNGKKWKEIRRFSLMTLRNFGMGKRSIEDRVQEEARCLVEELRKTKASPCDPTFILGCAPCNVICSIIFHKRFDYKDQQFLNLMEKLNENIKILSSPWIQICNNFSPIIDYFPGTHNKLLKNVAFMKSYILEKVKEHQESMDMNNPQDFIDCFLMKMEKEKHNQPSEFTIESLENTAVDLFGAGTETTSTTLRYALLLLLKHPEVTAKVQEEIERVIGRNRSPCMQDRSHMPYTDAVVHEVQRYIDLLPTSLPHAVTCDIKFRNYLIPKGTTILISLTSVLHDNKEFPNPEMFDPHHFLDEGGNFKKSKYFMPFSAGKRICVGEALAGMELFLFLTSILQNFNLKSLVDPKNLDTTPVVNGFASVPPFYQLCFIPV
For the next data set, the target named is Cytochrome P450 1A2 (Homo sapiens, UniProt P05177). Kind of data set: Inhibition of CYP1A2 (unknown origin). Type of data set: ADME.
Chain of Cytochrome P450 1A2 (P05177 whole entry): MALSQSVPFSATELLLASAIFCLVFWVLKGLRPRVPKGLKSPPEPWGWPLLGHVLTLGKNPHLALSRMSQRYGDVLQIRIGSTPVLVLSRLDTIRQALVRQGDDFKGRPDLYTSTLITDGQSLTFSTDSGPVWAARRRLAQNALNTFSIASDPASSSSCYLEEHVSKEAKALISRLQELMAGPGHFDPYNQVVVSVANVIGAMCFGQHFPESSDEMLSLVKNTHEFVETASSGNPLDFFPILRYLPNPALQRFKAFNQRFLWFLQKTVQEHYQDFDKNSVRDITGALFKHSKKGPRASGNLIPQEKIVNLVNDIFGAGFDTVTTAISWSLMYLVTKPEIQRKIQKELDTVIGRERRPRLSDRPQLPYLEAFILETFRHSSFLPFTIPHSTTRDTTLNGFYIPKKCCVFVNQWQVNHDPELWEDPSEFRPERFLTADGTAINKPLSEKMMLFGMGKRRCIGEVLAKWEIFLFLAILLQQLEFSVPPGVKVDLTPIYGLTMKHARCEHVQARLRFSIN
Data set [5] deals with Dual specificity mitogen-activated protein kinase kinase 1 (Homo sapiens) (UniProt Q02750). The data set is described as follows: Inhibition of human MEK1 in human HEK293T cells assessed as reversal of anisomycin-induced decrease of p42/44 MAPK phosphorylation at 100 uM measured after 5 hrs by Western blot assay. Type of data set: cell-based. The essentials:
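HEK293T cells pretreated with anisomycin (3 μg/mL) for 45 min, then given inhibitor (100 μM) for 5 h. Phospho- and total p42/44 MAPK and p38 MAPK, plus MEK7, detected by Western blot with HSP90 as loading control. Blots representative of at least three biological replicates.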
Background: In western blotting, separated proteins are transferred to a membrane and probed.

Data set [6] is described as follows: Metabolic stability in human liver microsomes assessed as half life by microsome assay. Format: ADME. (Microsomes from liver hold many membrane-bound enzymes, among them those of drug oxidation.)
Data set [7] concerns the target T2, Dual specificity mitogen-activated protein kinase kinase 3 (Homo sapiens). Kind of data set: Inhibition of human wild type full length MEK3 (M1 to S318) expressed in mammalian expression system at 10 uM measured by Kinomescan assay. The essentials: as §1
Data set [8] deals with Dual specificity mitogen-activated protein kinase kinase 1 (Homo sapiens) (UniProt Q02750). The data set is described as follows: Inhibition of human MEK1 in human HPAF-II cells assessed as decrease of p42/44 MAPK phosphorylation in presence of U0126 at 10 uM measured after 5 hrs by Westren blot assay. Type of data set: cell-based. The essentials:
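CD18 or MiaPaCa2 cells pretreated with U0126 (1 or 5 μM) for 1 h, then MEK4 inhibitor (10 μM) added for 5 h. Phospho- and total p42/44 MAPK detected by Western blot with HSP90 as loading control. Blots representative of at least three biological replicates.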

Another data set concerns MIA PaCa-2. The data set is described as follows: Antiproliferative activity against human MIA PaCa-2 cells assessed as inhibition of cell proliferation in presence of […] at 10 uM measured after 72 hrs. Type of data set: functional, cell-based. The essentials:
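CD18 or MiaPaCa2 cells (~30,000) treated for 72 h with DMSO, U0126 (1 or 5 μM), MEK4 inhibitor (10 μM), or the combination. Cells trypsinized and counted, with counts normalized to DMSO; two-way ANOVA. Interaction expressed as CDI = AB/(A × B) from the normalized ratios, mean ± SEM of three biological replicates.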

Chain of Dual specificity mitogen-activated protein kinase kinase 1 (Homo sapiens) (Q02750 whole entry): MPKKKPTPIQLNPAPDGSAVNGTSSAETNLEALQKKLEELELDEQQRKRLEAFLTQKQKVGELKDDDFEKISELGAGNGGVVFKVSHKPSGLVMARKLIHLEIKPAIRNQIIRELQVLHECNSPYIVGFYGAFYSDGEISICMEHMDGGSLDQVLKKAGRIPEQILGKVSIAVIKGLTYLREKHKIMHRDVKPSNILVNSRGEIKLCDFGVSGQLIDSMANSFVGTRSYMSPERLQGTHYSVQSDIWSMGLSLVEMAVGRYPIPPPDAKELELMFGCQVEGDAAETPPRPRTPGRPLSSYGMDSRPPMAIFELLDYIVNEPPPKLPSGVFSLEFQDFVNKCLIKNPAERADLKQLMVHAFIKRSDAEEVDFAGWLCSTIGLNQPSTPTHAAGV

Consider `NS(=O)(=O)c1ccc(-c2n[nH]c3cc(F)ccc23)cc1`, for which the entries for the “inhibition (INH)” value against Cytochrome P450 3A4, against Cytochrome P450 2C9 and against Cytochrome P450 1A2 were “Not Active”, “Not Active” and “Active”, respectively. In addition, the inhibition in data set [1] came to 22%; in [2] it was 76%; in [3], 40%; in [4], 79%; in data set [7], 91%. In addition, the outcome in the data set with HPAF-II and in the data set on MIA PaCa-2 was Active. Besides, the inhibition result in [5] and in data set [8] was “Active” in each case. Further, the half-life in data set [6] worked out at 1.9 h.

`NC(=O)c1ccc(NS(=O)(=O)c2cccc(-c3n[nH]c4cc(F)ccc34)c2)cc1`: the “inhibition (INH)” value at Cytochrome P450 3A4 is reported as “Not Active”; against Cytochrome P450 2C9, “Active”; against Cytochrome P450 1A2, “Active”. Also, the inhibition in [1] came out at 87%; in data set [2] it was 99%; in data set [3], 86%; in data set [4] it was 99%; in data set [7] it was 99%. For the same compound, the result with HPAF-II and in the data set on MIA PaCa-2 was Active. For the same compound, the inhibition result in data set [5] and in [8] was “Active” in each case. Moreover, in [6], the half-life is > 3.08 h.
